Source: ChEMBL document CHEMBL3351408, “Bioactive diterpenoids and flavonoids from the aerial parts of Scoparia dulcis” (J Nat Prod, 2014)

Columns and labels:
[1] = biological target: T1, Peroxisome proliferator-activated receptor gamma (Mus musculus, UniProt P37238); assay: Agonist activity at mouse PPARgamma expressed in HEK293 cells co-expressing with Gal4 reporter vector after 24 hrs by dual-luciferase reporter assay; type: cell-based
T1 sequence (P37238 whole entry): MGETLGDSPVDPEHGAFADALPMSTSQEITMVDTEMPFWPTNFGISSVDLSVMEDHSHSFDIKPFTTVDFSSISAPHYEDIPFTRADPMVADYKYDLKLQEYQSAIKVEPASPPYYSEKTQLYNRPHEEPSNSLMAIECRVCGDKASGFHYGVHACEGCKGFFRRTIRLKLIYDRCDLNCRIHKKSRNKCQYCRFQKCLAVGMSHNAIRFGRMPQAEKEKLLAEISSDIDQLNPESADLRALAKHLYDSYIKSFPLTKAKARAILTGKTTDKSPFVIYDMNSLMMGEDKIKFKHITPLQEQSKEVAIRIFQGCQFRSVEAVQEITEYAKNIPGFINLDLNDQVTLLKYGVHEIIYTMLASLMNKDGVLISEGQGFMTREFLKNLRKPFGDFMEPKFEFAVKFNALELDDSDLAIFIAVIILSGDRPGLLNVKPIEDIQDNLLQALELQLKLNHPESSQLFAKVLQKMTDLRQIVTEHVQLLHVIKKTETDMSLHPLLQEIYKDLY
In short: (§1)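 HEK-293 cells grown in DMEM with 10% FBS at 37 °C under 5% CO2 and plated at 1 × 10^4 cells/well. Cells co-transfected with pCMX-Gal-mPPARγ-LBD and MH100×4TK-Luc reporter, using Renilla as internal control. Compounds added at a range of concentrations for 24 h, then dual-luciferase read-out. EC50 is the concentration giving half-maximal fold activation; Emax is the maximal fold activation. Means ± SD from four independent experiments.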

[2] = biological target: T2, Peroxisome proliferator-activated receptor gamma (Mus musculus) (UniProt P37238); assay: Agonist activity at mouse PPARgamma expressed in HEK293 cells co-expressing with Gal4 reporter vector assessed as fold activation after 24 hrs by dual-luciferase reporter assay; type: cell-based; in short: as §1
T2 sequence (whole entry): T1 sequence (P37238 whole entry)

[3] = Inhibition of Saccharomyces cerevisiae alpha-glucosidase

Row | SMILES | EC50 [1] [µM] | Emax [2] | IC50 [3] [µM]
1 | COc1c(O)cc2oc(-c3ccc(O)cc3)cc(=O)c2c1O [HISPIDULIN] | 7.3 | 11.3 | 
2 | C[C@H]1O[C@H](O[C@H]2[C@H](O)[C@@H](O)[C@@H](O[C@H]3[C@H](O)[C@@H](O)C(O)O[C@@H]3CO)O[C@@H]2CO)[C@H](O)[C@@H](O)[C@@H]1N[C@H]1C=C(CO)[C@@H](O)[C@H](O)[C@H]1O (some centres undefined) [ACARBOSE] |  |  | 3760
3 | O=c1cc(-c2ccc(O)cc2)oc2cc(O)cc(O)c12 [APIGENIN] | 24.9 | 3.4 | 
4 | O=c1cc(-c2ccc(O)cc2)oc2cc(O)c(O)c(O)c12 [SCUTELLAREIN] | 16.4 | 3.4 | 
5 | C=C1[C@@H](CC/C(C)=C/CO)[C@@]2(C)CCC[C@](C)(C(=O)O)[C@@H]2[C@H](OC(=O)c2ccccc2)[C@H]1O | > 100 |  | 
6 | COc1c(O[C@@H]2O[C@H](CO)[C@@H](O)[C@H](O)[C@H]2O)cc2oc(-c3ccc(O)cc3)cc(=O)c2c1O [HISPIDULOSIDE] | > 100 |  | 
7 | C=C1[C@@H](CC/C(C)=C/CO)[C@@]2(C)CCC[C@](C)(C(=O)O)[C@@H]2[C@H](OC(=O)c2ccccc2)[C@H]1OC(C)=O | 0.9 | 24.7 | 
8 | CC(=O)O[C@@H]1[C@@H](OC(=O)c2ccccc2)[C@@H]2[C@](C)(CCC[C@@]2(C)C(=O)O)[C@H](CC/C(C)=C/CO)[C@@]12CO2 | > 100 |  | 
9 | CN(CCOc1ccc(CC2SC(=O)NC2=O)cc1)c1ccccn1 (centres undefined) |  | 11.8 | 
10 | O=c1cc(-c2ccc(O)c(O)c2)oc2cc(O)cc(O)c12 [LUTEOLIN] | 2.3 | 7.6 | 
11 | COc1ccc(-c2cc(=O)c3c(O)c(OC)c(O[C@@H]4O[C@H](CO[C@@H]5O[C@@H](C)[C@H](O)[C@@H](O)[C@H]5O)[C@@H](O)[C@H](O)[C@H]4O)cc3o2)cc1 [PECTOLINARIN] | > 100 |  | 
12 | COc1ccc(-c2oc3cc(O)cc(O)c3c(=O)c2O[C@@H]2O[C@H](COC(=O)/C=C/c3ccc(O)cc3)[C@@H](O)[C@H](O)[C@H]2O)cc1OC | > 100 |  | 
13 | C=C1C[C@@H](OC(=O)c2ccccc2)[C@@H]2[C@](C)(CCC[C@@]2(C)C(=O)O)[C@@H]1CC/C(C)=C/CO [SCOPARIC ACID A] | > 100 |  | 
14 | COc1ccc(-c2cc(=O)c3c(O)c(OC)c(O)c(OC)c3o2)cc1O | 4.3 | 2 | 
15 | C=C(C)[C@@H]1CC[C@]2(C(=O)O)CC[C@]3(C)[C@H](CC[C@@H]4[C@@]5(C)CC[C@H](O)C(C)(C)[C@@H]5CC[C@]43C)[C@@H]12 [BETULINIC ACID] | > 100 |  | 
16 | C[C@@]12CC[C@]3(C1)[C@H](CC2=O)C[C@@H](OC(=O)c1ccccc1)[C@@H]1[C@]3(C)CCC[C@]1(C)C(=O)O [4-EPI-SCOPADULCIC ACID B] | > 100 |  | 14.6
17 | O=c1cc(-c2ccc(O)cc2)oc2c([C@@H]3OC[C@H](O)[C@H](O)[C@H]3O)c(O)cc(O)c12 | > 100 |  | 
